{"data": "Assay results collected from several papers", "target": "Phosphatidylinositol 4,5-bisphosphate 3-kinase catalytic subunit delta isoform (PIK3CD, Homo sapiens, UniProt O00329)", "Sequence (O00329 1-1044, as in one of the studies)": "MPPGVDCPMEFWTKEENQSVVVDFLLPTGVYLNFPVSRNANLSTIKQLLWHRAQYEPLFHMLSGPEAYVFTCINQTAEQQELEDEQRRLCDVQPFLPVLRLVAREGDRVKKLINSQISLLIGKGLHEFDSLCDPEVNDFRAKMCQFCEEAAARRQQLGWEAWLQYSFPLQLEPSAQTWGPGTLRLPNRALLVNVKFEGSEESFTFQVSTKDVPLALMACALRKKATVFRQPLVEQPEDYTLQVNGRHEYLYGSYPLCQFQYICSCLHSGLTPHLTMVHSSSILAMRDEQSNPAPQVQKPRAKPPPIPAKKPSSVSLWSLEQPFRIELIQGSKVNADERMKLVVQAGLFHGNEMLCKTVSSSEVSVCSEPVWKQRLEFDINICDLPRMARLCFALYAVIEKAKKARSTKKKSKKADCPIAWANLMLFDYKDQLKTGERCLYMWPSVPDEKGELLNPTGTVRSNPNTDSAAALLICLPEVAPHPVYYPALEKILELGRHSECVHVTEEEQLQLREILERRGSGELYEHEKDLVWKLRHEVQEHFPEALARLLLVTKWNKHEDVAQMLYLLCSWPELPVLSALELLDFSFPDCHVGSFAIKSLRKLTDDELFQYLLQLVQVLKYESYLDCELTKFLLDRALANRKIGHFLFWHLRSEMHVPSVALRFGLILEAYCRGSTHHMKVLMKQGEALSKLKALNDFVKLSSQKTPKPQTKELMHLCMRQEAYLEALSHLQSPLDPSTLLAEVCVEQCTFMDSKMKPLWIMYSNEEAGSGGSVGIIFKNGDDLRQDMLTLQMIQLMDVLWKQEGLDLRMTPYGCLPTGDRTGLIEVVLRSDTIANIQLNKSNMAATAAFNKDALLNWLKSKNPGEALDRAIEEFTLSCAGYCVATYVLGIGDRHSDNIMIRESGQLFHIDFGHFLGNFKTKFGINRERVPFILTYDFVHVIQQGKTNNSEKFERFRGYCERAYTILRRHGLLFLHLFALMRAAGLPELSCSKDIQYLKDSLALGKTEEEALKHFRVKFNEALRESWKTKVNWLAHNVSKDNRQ", "note": "Each line is one published result; the experiments were not run side by side."}
{"SMILES": "O=C(NCCCN1CCOCC1)c1ccc(Nc2nccc(-c3cc4ccccc4s3)n2)cc1", "observed": "binding", "method": "competition with immobilised ligand", "tested at": "1 µM", "remaining binding [%]": 56}
{"SMILES": "C[C@@H]1CCN(c2nccc(-c3cnn4ncccc34)n2)C1", "observed": "binding", "tested at": "1 µM", "remaining binding [%]": 100}
{"SMILES": "COc1cnc(Nc2cccc(S(N)(=O)=O)c2)nc1N1CCN(c2ccccc2)C(=O)C1", "observed": "binding", "method": "competition with immobilised ligand", "tested at": "1 µM", "remaining binding [%]": 47}
{"SMILES": "Cc1cc(NC(=O)c2cccc(S(F)(F)(F)(F)F)c2)cc(-n2ccn3nc(-c4cccnc4)cc23)c1", "observed": "cell-free assay", "method": "competition with immobilised ligand", "tested at": "1 µM", "remaining binding [%]": 100}
{"SMILES": "O=C(c1ccc(Nc2nccc(-c3cc4ccccc4s3)n2)cc1)N1CCC(N2CCCC2)CC1", "observed": "binding", "method": "competition with immobilised ligand", "tested at": "1 µM", "remaining binding [%]": 41}
{"SMILES": "c1cncc(-c2cccc(Nc3nccc(NC4CCCCC4)n3)c2)c1", "observed": "binding", "method": "competition with immobilised ligand", "tested at": "10 µM", "remaining binding [%]": 88}
{"SMILES": "c1cnn2ncc(-c3ccnc(N4CCC45COC5)n3)c2c1", "observed": "binding", "tested at": "1 µM", "remaining binding [%]": 69}
{"SMILES": "C=CC(=O)N1CCC(C(=O)NCC(=O)N2CCN(c3nc(-c4cnc(N)nc4C(F)F)nc(N4CCOCC4)n3)CC2)CC1", "observed": "binding", "method": "competition with immobilised ligand", "tested at": "1 µM", "remaining binding [%]": 19}
{"SMILES": "C[C@H](NC(=O)c1cnc2n1[C@](C)(Cc1ccc(C#N)cc1)C(=O)N2c1cc(Cl)c(F)c(Cl)c1)C(=O)NC1(c2ccccn2)CC1", "observed": "cell-free assay", "method": "competition with immobilised ligand", "tested at": "1 µM", "remaining binding [%]": 95}
{"SMILES": "CN(c1nccc(-c2cnn3ncccc23)n1)C1CC1", "observed": "binding", "tested at": "1 µM", "remaining binding [%]": 100}
{"SMILES": "COc1ncc2cc3ccccc3nc2c1C#N", "observed": "cell-free assay", "method": "competition with immobilised ligand", "tested at": "5 µM", "remaining binding [%]": 98}
{"SMILES": "CCc1ccccc1C(=O)Nc1n[nH]c2c(C)c(F)c(C3C(C#N)=C(C)N(C)C(C)=C3C#N)cc12", "observed": "cell-free assay", "method": "competition with immobilised ligand", "tested at": "1 µM", "remaining binding [%]": 90}
{"SMILES": "O=C(c1ccc(Nc2ncc(Cl)c(-c3cc4ccccc4s3)n2)cc1)N1CCC(N2CCCC2)CC1", "observed": "binding", "method": "competition with immobilised ligand", "tested at": "1 µM", "remaining binding [%]": 71}
{"SMILES": "CN(C)c1nccc(-c2cnn3ncccc23)n1", "observed": "binding", "tested at": "1 µM", "remaining binding [%]": 85}
{"SMILES": "O=C1NC(c2ccccn2)Sc2ccccc21 (centres unmarked)", "observed": "cell-free assay", "method": "competition with immobilised ligand", "tested at": "1 µM", "remaining binding [%]": 51}
{"SMILES": "N[C@@H]1CCN(c2nccc(-c3cnn4ncccc34)n2)C1", "observed": "binding", "tested at": "1 µM", "remaining binding [%]": 100}
{"SMILES": "CSc1cccnc1N1CCN(Cc2nc3ccccc3[nH]2)CC1", "observed": "cell-free assay", "method": "competition with immobilised ligand", "tested at": "1 µM", "remaining binding [%]": 100}
{"SMILES": "Cc1cnn2ncc(-c3ccnc(N(C)C)n3)c2c1", "observed": "binding", "tested at": "1 µM", "remaining binding [%]": 100}
{"SMILES": "CNC(=O)Nc1ccc2c(c1)[C@@]1(CC2)OC(=O)N(CC(=O)N(Cc2ccc(F)cc2)[C@@H](C)C(F)(F)F)C1=O", "observed": "cell-free assay", "method": "competition with immobilised ligand", "tested at": "1 µM", "remaining binding [%]": 100}
{"SMILES": "O=C(Nc1c[nH]nc1C(=O)NC1CCNCC1)c1cc(F)cc(F)c1", "observed": "binding", "method": "competition with immobilised ligand", "tested at": "1 µM", "remaining binding [%]": 100}
